Screens (PubChem)
PglD DTNB – PglD (C. jejuni) enzyme inhibition | purified PglD enzyme, DTNB colorimetric CoA detection | AID 602405 | inhibition, % at 12.5 µM | 360,000 compounds, 0.098% hits; in the data active = inhibition above about 16%, passing the limit was not always enough; inconclusive = no clear call, values can overlap the other calls
SIRT5 inh – sirtuin-5 (human) deacylase inhibition | Q9NXA8 | AID 652115 | inhibition, % at 15 µM | 330,000 compounds, 1.1% hits | Purified SirT5, succinyl-peptide AMC, trypsin-coupled fluorescence; in the data active = inhibition above about 15%; inconclusive = no clear call, values can overlap the other calls
ERAP1 HTS inh – blocks human ERAP1 aminopeptidase activity | AID 652197 | recombinant ERAP1, Leu-AMC fluorescence, 60 min | 340,000 compounds, 0.15% hits | inhibition, % at 10.7 µM | Q9NZ08;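 active = mean replicate inhibition of at least 30%, or all replicates individually reaching that 30% level; inactive = mean below 30% and not every replicate reaching it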;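 also: 0% = neutral control wells and 100% = L-leucinethiol positive control wells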
E-sel inducer – induces E-selectin expression in human endothelial cells; P16581; activation, % at 7.58 µM; HUVEC E-selectin immunofluorescence imaging; normalized: neutral wells 0, TNF-alpha wells 100; 260,000 compounds, 0.37% hits;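 active = mean E-selectin-positive cell signal at least 10% of the positive control, reached in at least 60% of replicates, without over 20% cell loss; inconclusive = no rule given, readout overlaps actives, possibly toxicity-flagged; inactive = the rest, including those meeting only one limit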
Target sequence (P16581 whole entry, looked up): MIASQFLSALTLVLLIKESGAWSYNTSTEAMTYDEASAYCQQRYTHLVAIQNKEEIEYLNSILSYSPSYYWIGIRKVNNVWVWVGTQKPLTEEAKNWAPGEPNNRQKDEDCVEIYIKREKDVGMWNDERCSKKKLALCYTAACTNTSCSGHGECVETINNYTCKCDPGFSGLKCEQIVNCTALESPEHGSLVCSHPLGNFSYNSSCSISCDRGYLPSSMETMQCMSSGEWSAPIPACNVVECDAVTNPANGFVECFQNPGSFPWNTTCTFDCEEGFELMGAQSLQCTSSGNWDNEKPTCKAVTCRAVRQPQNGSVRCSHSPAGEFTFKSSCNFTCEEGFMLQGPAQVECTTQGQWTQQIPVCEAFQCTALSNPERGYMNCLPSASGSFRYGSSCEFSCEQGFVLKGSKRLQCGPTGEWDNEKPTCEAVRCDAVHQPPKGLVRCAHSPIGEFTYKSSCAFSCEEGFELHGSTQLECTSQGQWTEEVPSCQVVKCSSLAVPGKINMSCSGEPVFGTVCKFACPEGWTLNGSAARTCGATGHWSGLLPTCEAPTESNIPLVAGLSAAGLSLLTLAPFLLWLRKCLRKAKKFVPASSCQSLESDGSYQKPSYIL
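Assay system: HUVEC primary endothelial cells. Input: 3,000 HUVEC seeded per well. Doses: one compound dose added by pin transfer. Read-out basis: % PE-positive cells. Benchmarks: TNF-alpha high, DMSO low. Detection: immunofluorescence imaging. Buffer or medium: EGM-2, gelatin.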
DENV2 CPE – inhibitors of DENV2 cytopathic effect. 350,000 compounds, 1.7% hits. DENV2-infected cells, cytopathic effect rescue, plate reader. CPE inhibition, % at 9.99 µM; in the data active = CPE inhibition above about 20%, passing the limit was not always enough; inconclusive = no clear call, values can overlap the other calls; tested in BHK-21 cells;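 also: 0% = median of neutral control wells and 100% = median of positive control wells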
* hit, by the source's call; ? = inconclusive; · = not tested or not shown; ! = not active in a repeat. Hits are enriched below; roughly 2.5% of the tested compounds scored in any of these assays.

SMILES | PglD DTNB | SIRT5 inh | ERAP1 HTS inh | E-sel inducer | DENV2 CPE
Cc1ccc(S(=O)(=O)N(C)C[C@@H]2OCCCC[C@@H](C)Oc3ccc(NS(=O)(=O)c4ccccc4)cc3C(=O)N([C@@H](C)CO)C[C@H]2C)cc1 | 3 | 19* | 2 | 0 | 3
Cc1noc(C)c1NC(=O)Nc1ccc2c(c1)CC(=O)N([C@H](C)CO)C[C@@H](C)[C@H](CN(C)C(=O)Nc1ccc(F)cc1)O2 | 3 | -3 | -2 | 39* | 7
Cc1ccc(NC(=O)c2ncn(CCCNCCCN3CCCC3=O)n2)cc1C | 1 | 0 | -4 | 1 | 7
C[C@H](CO)N1C[C@H](C)[C@H](CN(C)C)Oc2cc(C#CC3(O)CCCC3)ccc2S1(=O)=O | 0 | -1 | 8 | 0 | 26*
C=C(C)Cn1c(=O)c2c(nc3n2CC(C)CN3Cc2ccccc2)n(C)c1=O (stereo unspecified) | -26 | -3 | 2 | · | -5
COc1ccc(CN2CC3(CN(C(=O)c4ccccc4)C3)c3c([nH]c4cc(OC)ccc34)[C@H]2CO)cc1 | · | 1 | 1 | -1 | -4
O=C(C[C@@H]1C=C[C@H](NC(=O)Cc2ccccn2)[C@@H](CO)O1)NCCCN1CCOCC1 | -2 | 2 | 2 | 0 | -4
O=c1cc(O)c2sc3nc4c(c(C(F)(F)F)c3c2[nH]1)CCCCC4 | · | 17* | · | 2 | -3
C[C@H](CO)N1C[C@H](C)[C@H](CN(C)S(=O)(=O)c2ccc(F)cc2)Oc2cc(C3=CCCC3)ccc2S1(=O)=O | -2 | 2 | 0 | 0 | -9
Cc1cccc(Cl)c1NC(=O)NCCCN1CCCCC1C (stereo unspecified) | · | 23* | -6 | 0 | -4
Cc1ccc(OCC(=O)Nc2nnc(S(=O)(=O)N3CCCCCC3)s2)cc1C | 2 | 0 | 0 | 0 | -6
COc1ccc(CN(C)C[C@@H]2Oc3c(NC(=O)Nc4ccccc4)cccc3C(=O)N([C@H](C)CO)C[C@H]2C)cc1 | -1 | 6 | -4 | 2 | 30*
Cc1ccc(S(=O)(=O)Nc2ccc3c(c2)C(=O)N([C@@H](C)CO)C[C@H](C)[C@@H](CN(C)C(=O)Nc2ccc(C(F)(F)F)cc2)OCCCC[C@@H](C)O3)cc1 | 0 | 18* | 6 | 0 | -2
C[C@H]1CN([C@@H](C)CO)C(=O)c2cc(NC(=O)C3CC3)ccc2O[C@H]1CN(C)Cc1ccc(C(F)(F)F)cc1 | 3 | 4 | -4 | 0 | 27*
C[C@H]1CN([C@@H](C)CO)C(=O)Cc2cc(NS(=O)(=O)c3ccc(F)cc3)ccc2O[C@H]1CN(C)S(=O)(=O)c1ccc(Cl)cc1 | 4 | · | · | 198* | -3
COc1ccc(C)cc1NC(=O)c1ccc(NS(=O)(=O)c2c(C)noc2C)cc1 | -1 | 0 | -1 | 0 | 7
NNC(=O)c1ccc(-c2ccccc2F)cc1 | · | -3 | 1 | · | 27*
Oc1cccc(Nc2ccccc2)c1 | -4 | · | -6 | · | 28*
N#C[C@@H]1[C@@H](c2ccccc2-c2ccccc2)[C@H](CO)N1C(=O)Cc1cccnc1 | · | 1 | -2 | 0 | 0
Cc1noc(C)c1NC(=O)Nc1ccc2c(c1)CC(=O)N([C@@H](C)CO)C[C@@H](C)[C@@H](CN(C)C(=O)NC1CCCCC1)O2 | -1 | -6 | 0 | 0 | -5
Cc1ccc(N=Nc2c(C)[nH][nH]c2=O)c(C)c1 | -10 | · | · | · | ·
CC(=O)OC1C=CN(C(C)=O)C(SC(C)(C)C)C1(C)O (stereo unspecified) | · | · | 2 | 0 | 8
C[C@@H]1CN([C@@H](C)CO)C(=O)c2cc(NS(C)(=O)=O)ccc2O[C@H]1CN(C)Cc1ccc(-c2ccccc2)cc1 | 2 | 2 | 0 | 0 | 32*
O=C(CN1C(=O)/C(=C/c2ccco2)SC1=S)Nc1ccc(O)c(C(=O)O)c1 | 4 | 53* | 0 | · | -2
COc1ncc(C2=CC(=O)CC(C)(C)C2)cn1 | 3 | · | 0 | 0 | 31*
COc1ccc2c3c([nH]c2c1)[C@@H](CO)N(C(=O)c1ccccn1)CC31CN(C(=O)C2CCCC2)C1 | · | 4 | 2 | 0 | 24*
CC1CCCCN1Cc1c(O)ccc2c(=O)c(-c3ccc(Cl)cc3)coc12 (stereo unspecified) | 0 | -5 | -1 | · | 2
O=C(CCN1C(=O)C2CC=CCC2C1=O)Nc1cccc(Cl)c1 (stereo unspecified) | -3 | 2 | -5 | 0 | -4
